Screens as filed in PubChem.
MsrA act – bovine methionine sulfoxide reductase A activation; AID 602163; purified bovine MsrA, absorbance read-out; 0.3% of 360,000 active; activation, % at 10.6 µM; in the data active = activation above about 7.5%
MsrA inh – bovine MsrA inhibition | purified bovine MsrA, absorbance read-out | AID 651718 | inhibition, % at 15.5 µM | 0.75% of 360,000 active
ARFGAP1 inh – inhibits rat ARF GTPase activating protein 1. AID 651572. Arfgap1-stimulated ARF1 GTP hydrolysis, GDP FP detection. Q62848. inhibition, % at 16.5 µM. 0.26% of 360,000 active;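 active = inhibition above a per-plate limit, mean inhibition of low control wells plus 3 SD, cut at about 25% in these data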
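Material: rat Arfgap1 catalytic domain, aa 1-136; also added: human ARF1(Δ1-17)-GTP substrate; compound dosing: one concentration, 16.5 µM, DMSO 1.26%; incubation: GTP hydrolysis reaction 2 h at 25 °C; measured by: Tracer-displacement fluorescence polarization with EDTA stop, 620/688 nm; evaluation: % inhibition from polarization; repeats: one replicate per compound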
ASAP1 inh – ASAP1 ArfGAP inhibition. Q9ULH1. ASAP1-stimulated ARF1 GTP hydrolysis, GDP FP detection. inhibition, % at 16.5 µM. 0.19% of 360,000 active. AID 624377; in the data active = inhibition above about 25%
Target sequence (Q9ULH1 325-724 limits assumed): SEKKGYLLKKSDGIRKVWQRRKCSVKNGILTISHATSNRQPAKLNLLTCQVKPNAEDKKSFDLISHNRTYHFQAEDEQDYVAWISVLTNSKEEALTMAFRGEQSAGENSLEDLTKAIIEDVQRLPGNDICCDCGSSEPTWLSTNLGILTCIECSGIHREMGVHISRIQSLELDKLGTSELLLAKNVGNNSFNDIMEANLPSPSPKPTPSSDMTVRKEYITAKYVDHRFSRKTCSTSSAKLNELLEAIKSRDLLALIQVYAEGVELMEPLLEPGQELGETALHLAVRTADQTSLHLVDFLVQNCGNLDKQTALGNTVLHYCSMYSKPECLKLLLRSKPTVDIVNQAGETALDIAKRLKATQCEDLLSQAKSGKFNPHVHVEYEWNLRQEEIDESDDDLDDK
MsrA conf – confirmation of bovine MsrA inhibitors. shares compounds with MsrA inh. purified bovine MsrA, absorbance read-out. inhibition, % at 15.5 µM. 41% of 2,300 active;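 also: coupled to thioredoxin reductase with NADPH and selenocystamine and DMSO as substrate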
Each line names hits and unclear results; the compound was inactive in the other large screens (follow-up assays come after a bar, where shown). An excerpt weighted towards active compounds, which were near 1.4% of everything screened. Rule as the data show it, unless noted: active = inhibition above about 4.5%; inactive = the rest.

CC1Sc2ccc(S(=O)(=O)NCCc3ccc(Cl)cc3)cc2NC1=O (configuration not stated)	none
Cn1cc(CCOCc2ccccc2)c2ccccc21	none (no result: MsrA act)
CCN(CC)C(=O)Cn1cc(C(=O)C(=O)Nc2ccc3c(c2)OCCO3)c2ccccc21	none
COc1cc(/C=C/C(=O)Nc2ccncc2)cc(OC)c1OC	MsrA inh 4.7 | MsrA conf inactive
CC(=O)c1cccc(-c2ccnc3c2CC(C(=O)Nc2cccc(NS(C)(=O)=O)c2)O3)c1 (configuration not stated)	none
CCN(CC)C(=O)c1ccc2nc3ccccc3nc2c1	MsrA inh 5.6 | MsrA conf inactive
Cn1c2c(c(=O)n(C)c1=O)C(C(F)(F)F)(C(F)(F)F)N=C(c1ccccc1Cl)N2	MsrA inh 9.1 | MsrA conf 6.7
CC(=O)c1ccc(N2CCN(S(=O)(=O)c3cccc4nsnc34)CC2)cc1	MsrA inh 4.7 | MsrA conf inactive
O=C(NCCCN1CCOCC1)c1cc2c(=O)[nH]c3ccccc3c2s1	MsrA inh 5.3 | MsrA conf inactive
COc1ccccc1C(=O)N/C(=C\c1cn(C)c2ccccc12)C(=O)N1CCOCC1	none
CCCCC(NC(=O)Cc1c(C)c2cc3c(-c4ccccc4)coc3c(C)c2oc1=O)C(=O)O (configuration not stated)	none
COc1cc(/C=N/NC(=O)c2ccc(NS(=O)(=O)c3cccs3)cc2)cc(OC)c1O	MsrA inh 6.5 | MsrA conf 6.4
Cc1cc(C)c[n+](-c2[nH]c(=O)sc2/C=N/N=C(\[O-])c2cccnc2)c1	MsrA inh 5.6 | MsrA conf inactive
Cc1noc(C)c1NC(=O)N(C)C[C@H]1Oc2ccc(NS(=O)(=O)c3ccccc3)cc2C(=O)N([C@H](C)CO)C[C@@H]1C	none
Nc1nonc1-c1nc2ccccc2n1CC(=O)N/N=C/c1ccc(-c2cccc(C(=O)O)c2)o1	MsrA inh 5.7 | MsrA conf 6.3
CCN(Cc1ccccc1)c1ccc(/C=N/NS(=O)(=O)c2ccc(C)c([N+](=O)[O-])c2)cc1	MsrA inh 4.8 | MsrA conf inactive
COC(=O)c1ccccc1NC(=O)c1ccc(Cn2cc(Cl)cn2)o1	none
O=C(N/N=C/c1ccc(Br)s1)c1ccccn1	MsrA inh 6.0 | MsrA conf 7.0
O=S(=O)(N/N=C\c1ccc(-c2ccccc2Cl)o1)c1ccccc1	MsrA inh 4.9 | MsrA conf inactive
CCNC(=O)C1CCCc2c1[nH]c1ccc(Cl)cc21 (configuration not stated)	none (no result: MsrA inh, ARFGAP1 inh, ASAP1 inh)
Cc1cc2n(c(=O)c1C#N)CCCN2c1cccc(Cl)c1	MsrA inh 6.9 | MsrA conf 5.5
O=C(Nc1nc2ccc(S(=O)(=O)N3CCOCC3)cc2s1)c1cccs1	MsrA inh 5.6 | MsrA conf inactive
S=C(N/N=C/c1ccc2ncccc2c1)Nc1cccnc1	MsrA inh 7.2 | MsrA conf inactive
COc1cc(C=NNC(=O)c2ccccc2NS(=O)(=O)c2cccs2)cc(OC)c1O	none
Cc1ccc(S(=O)(=O)NCCNc2ccc([N+](=O)[O-])cc2C(F)(F)F)cc1	MsrA inh 29.3 | MsrA conf 21.3
COC(=O)/C(=C1/Oc2ccc(C)cc2S1)C(F)(F)F	MsrA inh 9.6 | MsrA conf 11
CCOC(=O)C1=Nc2cccc3c(O)ccc1c23	none (no result: MsrA act)
CC(=O)Nc1ccc(/C=N/NC(=O)CNC(=O)c2ccccc2)cc1	none
O=C(O)c1cccc2c1C(=O)c1ccccc1-2	none
CN(C)c1oc(-c2cccs2)nc1C#N	MsrA inh 4.9 | MsrA conf inactive
O=C(CN1CCN(Cc2ccccc2)CC1)Nc1cccc(S(=O)(=O)N2CCCCCC2)c1	none
Cc1nc(N)sc1C(=O)N/N=C/c1cccnc1	MsrA inh 5.8 | MsrA conf inactive
O=C(N/N=C/c1ccc(N2CCOCC2)s1)c1ccc(NS(=O)(=O)c2cccs2)cc1	MsrA inh 4.7 | MsrA conf inactive
Nc1nnc(SCC(=O)Nc2cccnc2Cl)s1	none
O=c1cc(-c2ccccc2)[nH]n1-c1ccc([N+](=O)[O-])cc1	none (no result: MsrA inh, ARFGAP1 inh, ASAP1 inh)
Cc1ccccc1CN1CC2=C(CCN(Cc3ccccc3)C2=O)N2CCN=C12	none
CC(C)Cc1nc(SCC(=O)N2CCCC2)c2c(=O)n(C)c(=O)n(C)c2n1	MsrA inh 8.0 | MsrA conf 7.2
CC(=O)Nc1ccc(N=C(C2=C(O)c3ccccc3C2=O)c2ccccc2)cc1	MsrA inh 4.7 | MsrA conf inactive
O=C(/C=C/c1cccs1)Nc1ccc(S(=O)(=O)Nc2ncccn2)cc1	MsrA inh 4.7 | MsrA conf inactive
Cc1ccc(C(=O)N2CCCCC2)cc1S(=O)(=O)N1CCCC1	none
